Activity and inhibition data for one compound are collected here from ChEMBL document CHEMBL5370658, “Development of First-in-Class Dual Sirt2/HDAC6 Inhibitors as Molecular Tools for Dual Inhibition of Tubulin Deacetylation” (J Med Chem, 2023).

Test [1] relates to PC-3M-luc. The experiment in a line: Cytotoxicity against human PC-3M-luc cells assessed as reduction in cell viability incubated for 72 hrs by MTS assay. Type of test: functional, cell-based. An outline of the steps:
(§1)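 Cell viability EC50 from at least two independent experiments, each run in triplicate. Results are compared by t-test.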

Test [2] addresses T1, Polyamine deacetylase HDAC10 (Homo sapiens) (UniProt Q969S8).
T1 sequence (whole entry): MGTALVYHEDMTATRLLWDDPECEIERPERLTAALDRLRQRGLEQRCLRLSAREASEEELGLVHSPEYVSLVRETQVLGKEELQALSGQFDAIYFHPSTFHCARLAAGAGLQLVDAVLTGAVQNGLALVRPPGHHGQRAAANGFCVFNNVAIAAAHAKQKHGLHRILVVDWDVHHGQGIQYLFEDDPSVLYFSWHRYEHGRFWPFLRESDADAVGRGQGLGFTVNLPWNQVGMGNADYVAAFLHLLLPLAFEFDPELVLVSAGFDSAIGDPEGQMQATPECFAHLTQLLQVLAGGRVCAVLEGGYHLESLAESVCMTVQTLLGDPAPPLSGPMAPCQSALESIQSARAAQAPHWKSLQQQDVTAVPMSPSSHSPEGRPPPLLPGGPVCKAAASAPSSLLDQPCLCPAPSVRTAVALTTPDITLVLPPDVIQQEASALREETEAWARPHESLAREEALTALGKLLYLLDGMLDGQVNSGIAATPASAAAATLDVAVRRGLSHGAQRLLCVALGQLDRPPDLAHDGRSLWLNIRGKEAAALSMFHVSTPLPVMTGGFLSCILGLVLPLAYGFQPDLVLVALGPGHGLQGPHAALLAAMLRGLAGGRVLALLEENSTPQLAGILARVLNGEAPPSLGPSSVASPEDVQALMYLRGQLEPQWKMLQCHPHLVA
The experiment in a line: Inhibition of HDAC10 (unknown origin) using Abz-SRGGK(STFA)FRR-NH2 as substrate at 6 to 20000 nM preincubated for 5 mins followed by substrate addition and measured every 30 secs for 30 mins by continuous fluorescence based assay. Particulars: dose 6-20000 nM, time 35.0 min. In a few lines: (§2)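 Continuous fluorescence assay in 20 mM HEPES pH 7.4, 140 mM NaCl, 10 mM KCl, 1 mM TCEP, 0.2 mg/mL BSA, 3% DMSO final. Enzyme (HDAC4 5 nM, HDAC5 10 nM, HDAC7 5 nM, HDAC9 20 nM) preincubated with inhibitor at room temperature. HDAC10 (5 nM) instead in 20 mM HEPES pH 7.4, 0.5 mg/mL BSA. Initial slope used as activity.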

Test [3] addresses Histone deacetylase 9 (Homo sapiens) (UniProt Q9UKV0). The experiment in a line: Inhibition of HDAC9 (unknown origin) using Abz-SRGGK(STFA)FRR-NH2 as substrate at 6 to 20000 nM preincubated for 5 mins followed by substrate addition and measured every 30 secs for 30 mins by continuous fluorescence based assay. Particulars: dose 6-20000 nM, time 35.0 min. An outline of the steps: as §2

Test [4] concerns PC-3M-luc. The following applies: Homo sapiens, dose 20.0 µM, time 5.0 hrs.
The target in test [5] is Histone deacetylase 4 (Homo sapiens) (UniProt P56524). In words: Inhibition of HDAC4 (unknown origin) using Abz-SRGGK(STFA)FRR-NH2 as substrate at 6 to 20000 nM preincubated for 5 mins followed by substrate addition and measured every 30 secs for 30 mins by continuous fluorescence based assay. The following applies: dose 6-20000 nM, time 35.0 min. An outline of the steps: as §2
Sequence of Histone deacetylase 4 (Homo sapiens) (P56524 whole entry): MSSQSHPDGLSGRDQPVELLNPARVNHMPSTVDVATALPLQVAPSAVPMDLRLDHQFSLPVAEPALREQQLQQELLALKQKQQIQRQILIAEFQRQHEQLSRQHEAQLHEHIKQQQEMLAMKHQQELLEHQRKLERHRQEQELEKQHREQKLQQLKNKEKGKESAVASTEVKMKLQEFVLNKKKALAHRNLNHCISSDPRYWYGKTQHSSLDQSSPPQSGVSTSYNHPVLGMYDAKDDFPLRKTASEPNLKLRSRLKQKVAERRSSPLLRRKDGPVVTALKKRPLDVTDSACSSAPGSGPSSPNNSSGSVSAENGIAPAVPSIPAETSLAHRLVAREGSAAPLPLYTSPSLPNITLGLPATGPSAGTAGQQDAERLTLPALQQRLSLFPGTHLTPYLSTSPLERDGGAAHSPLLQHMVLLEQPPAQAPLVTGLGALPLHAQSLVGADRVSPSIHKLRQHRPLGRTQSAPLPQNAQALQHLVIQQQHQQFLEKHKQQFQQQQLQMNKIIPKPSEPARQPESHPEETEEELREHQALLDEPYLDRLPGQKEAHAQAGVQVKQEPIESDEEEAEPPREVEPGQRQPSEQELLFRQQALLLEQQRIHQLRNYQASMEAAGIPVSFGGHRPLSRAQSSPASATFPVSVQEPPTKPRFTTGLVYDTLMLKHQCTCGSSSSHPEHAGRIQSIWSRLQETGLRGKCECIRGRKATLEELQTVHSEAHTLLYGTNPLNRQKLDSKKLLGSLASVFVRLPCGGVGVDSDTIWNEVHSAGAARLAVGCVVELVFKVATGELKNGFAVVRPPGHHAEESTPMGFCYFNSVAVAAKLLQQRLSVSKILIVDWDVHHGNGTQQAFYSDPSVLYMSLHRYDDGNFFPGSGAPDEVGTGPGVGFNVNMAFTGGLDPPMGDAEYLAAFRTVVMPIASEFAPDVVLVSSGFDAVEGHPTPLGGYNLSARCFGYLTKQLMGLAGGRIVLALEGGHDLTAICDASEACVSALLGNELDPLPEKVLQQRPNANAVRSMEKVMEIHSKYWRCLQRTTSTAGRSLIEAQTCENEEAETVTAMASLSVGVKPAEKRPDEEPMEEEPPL

For the next test, the system named is HGC-27. In words: Cytotoxicity against human HGC-27 cells assessed as reduction in cell viability incubated for 72 hrs by MTS assay. Type of test: functional, cell-based. In a few lines:
as §1

Test [6] concerns the target NAD-dependent protein deacylase sirtuin-5, mitochondrial (Homo sapiens) (UniProt Q9NXA8). In words: Inhibition of Sirt5 (unknown origin) using Bz-GVLK(Succ)EYGV-NH2 as substrate at 20 to 500 uM preincubated for 5 mins followed by enzyme addition and measured after 5 mins by RP-HPLC analysis. The following applies: dose 20-500 µM, time 10.0 min. In a few lines: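 Discontinuous HPLC assay, 120 µL in 20 mM Tris pH 7.8, 150 mM NaCl, 5 mM MgCl2, 0.2 mg/mL BSA, 5% DMSO. Inhibitor preincubated at 37 °C with NAD+ (1 mM) and substrate (Sirt5 5 µM; Sirt6 20 µM). Started with enzyme (Sirt5 100 nM; Sirt6 500 nM). Quenched with TFA/ACN. Sirt5 read by A220, Sirt6 by A360 (nitrotyrosine). Performed once in duplicates; IC50 by nonlinear regression.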

Another test deals with W1 Ovarian cancer cell. The experiment in a line: Cytotoxicity against human W1 Ovarian cancer cells assessed as reduction in cell viability incubated for 72 hrs by MTT assay. Type of test: functional, cell-based. In a few lines: as §1
In test [7] the target is Histone deacetylase 5 (Homo sapiens) (UniProt Q9UQL6). The experiment in a line: Inhibition of HDAC5 (unknown origin) using Abz-SRGGK(STFA)FRR-NH2 as substrate at 6 to 20000 nM preincubated for 5 mins followed by substrate addition and measured every 30 secs for 30 mins by continuous fluorescence based assay. The following applies: dose 6-20000 nM, time 35.0 min. An outline of the steps: as §2
Sequence of Histone deacetylase 5 (Homo sapiens) (Q9UQL6 whole entry): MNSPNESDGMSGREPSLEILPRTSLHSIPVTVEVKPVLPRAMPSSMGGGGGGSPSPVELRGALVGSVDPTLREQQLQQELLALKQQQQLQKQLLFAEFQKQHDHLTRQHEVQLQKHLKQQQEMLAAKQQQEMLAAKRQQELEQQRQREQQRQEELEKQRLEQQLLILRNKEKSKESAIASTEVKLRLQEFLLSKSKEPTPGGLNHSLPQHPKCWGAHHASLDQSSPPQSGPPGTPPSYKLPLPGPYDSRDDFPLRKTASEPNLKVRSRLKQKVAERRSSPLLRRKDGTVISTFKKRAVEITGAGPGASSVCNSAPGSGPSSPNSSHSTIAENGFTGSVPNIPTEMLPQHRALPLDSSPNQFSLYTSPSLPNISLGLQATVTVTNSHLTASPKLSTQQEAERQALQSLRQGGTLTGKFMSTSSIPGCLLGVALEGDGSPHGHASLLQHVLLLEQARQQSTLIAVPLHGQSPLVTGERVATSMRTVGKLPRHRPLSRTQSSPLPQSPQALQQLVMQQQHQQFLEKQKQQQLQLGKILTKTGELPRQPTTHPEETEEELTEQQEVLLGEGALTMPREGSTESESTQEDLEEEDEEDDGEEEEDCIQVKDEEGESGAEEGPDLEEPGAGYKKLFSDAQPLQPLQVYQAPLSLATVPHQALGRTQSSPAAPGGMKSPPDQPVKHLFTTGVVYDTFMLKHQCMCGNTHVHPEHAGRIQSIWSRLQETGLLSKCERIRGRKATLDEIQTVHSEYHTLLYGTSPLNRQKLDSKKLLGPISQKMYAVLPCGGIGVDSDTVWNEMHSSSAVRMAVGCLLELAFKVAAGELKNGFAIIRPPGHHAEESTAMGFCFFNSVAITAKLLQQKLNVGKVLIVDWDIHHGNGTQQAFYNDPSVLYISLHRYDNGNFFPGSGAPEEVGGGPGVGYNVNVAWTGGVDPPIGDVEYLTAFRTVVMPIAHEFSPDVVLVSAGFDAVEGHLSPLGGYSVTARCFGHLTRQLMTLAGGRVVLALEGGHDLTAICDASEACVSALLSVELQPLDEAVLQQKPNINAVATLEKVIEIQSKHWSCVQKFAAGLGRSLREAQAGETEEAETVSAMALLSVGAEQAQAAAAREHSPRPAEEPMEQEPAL

Activity calls are given as the source filed them. The calls are words filed in the database; no cut-off is given here.

Sequence of Histone deacetylase 9 (Homo sapiens) (Q9UKV0 whole entry): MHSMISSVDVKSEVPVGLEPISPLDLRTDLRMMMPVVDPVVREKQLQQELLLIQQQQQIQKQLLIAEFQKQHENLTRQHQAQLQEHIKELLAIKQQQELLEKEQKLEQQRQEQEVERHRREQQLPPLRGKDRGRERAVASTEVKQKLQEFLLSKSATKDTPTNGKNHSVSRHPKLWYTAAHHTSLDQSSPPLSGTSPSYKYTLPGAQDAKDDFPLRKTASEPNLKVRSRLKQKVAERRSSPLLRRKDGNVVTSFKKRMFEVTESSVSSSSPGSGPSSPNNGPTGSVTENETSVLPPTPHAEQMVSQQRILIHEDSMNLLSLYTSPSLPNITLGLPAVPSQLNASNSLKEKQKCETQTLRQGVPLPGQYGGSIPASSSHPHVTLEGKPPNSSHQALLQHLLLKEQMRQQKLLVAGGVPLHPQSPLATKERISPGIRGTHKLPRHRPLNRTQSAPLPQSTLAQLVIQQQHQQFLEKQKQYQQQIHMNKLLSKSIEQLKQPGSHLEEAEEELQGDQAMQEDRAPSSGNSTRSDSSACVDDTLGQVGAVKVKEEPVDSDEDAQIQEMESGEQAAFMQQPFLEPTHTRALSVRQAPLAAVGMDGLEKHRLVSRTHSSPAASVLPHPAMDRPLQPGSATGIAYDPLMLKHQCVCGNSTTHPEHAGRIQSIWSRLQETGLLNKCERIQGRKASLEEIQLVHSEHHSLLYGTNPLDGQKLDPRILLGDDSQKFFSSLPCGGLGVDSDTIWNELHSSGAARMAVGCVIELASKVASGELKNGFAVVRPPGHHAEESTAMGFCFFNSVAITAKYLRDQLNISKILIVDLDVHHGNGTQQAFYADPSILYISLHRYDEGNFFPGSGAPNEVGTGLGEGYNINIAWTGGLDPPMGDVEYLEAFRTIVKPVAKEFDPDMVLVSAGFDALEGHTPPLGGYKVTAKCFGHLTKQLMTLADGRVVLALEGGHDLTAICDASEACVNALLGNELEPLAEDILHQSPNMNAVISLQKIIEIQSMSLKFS
Sequence of NAD-dependent protein deacylase sirtuin-5, mitochondrial (Homo sapiens) (Q9NXA8 37-310 limits assumed): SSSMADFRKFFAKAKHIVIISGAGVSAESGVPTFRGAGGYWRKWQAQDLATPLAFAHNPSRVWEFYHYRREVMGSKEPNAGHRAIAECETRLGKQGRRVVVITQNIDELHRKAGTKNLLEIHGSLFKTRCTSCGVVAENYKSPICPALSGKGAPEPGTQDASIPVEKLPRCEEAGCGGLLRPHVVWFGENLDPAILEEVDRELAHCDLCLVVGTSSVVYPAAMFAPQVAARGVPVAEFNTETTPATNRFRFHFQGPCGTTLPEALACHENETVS

On to `CCCCN(Cc1ccc(C(=O)NO)cc1)C(=O)CCCCn1cc(COc2cccc(Cc3cnc(NC(=O)CSc4nc(C)cc(C)n4)s3)c2)nn1`, for which the outcome in the test with PC-3M-luc [1], with HGC-27 and with W1 Ovarian cancer cell was Active. The inhibition result in test [2], in test [3], in [5], in [6] and in [7] was “inactive” each time. For the same compound, the inhibition result in the test with PC-3M-luc [4] was “Active”.
